Calls of active or inactive are those of the source. The rule behind the calls is not given here.
Key:
SGC-7901 [1] = assay: Anticancer activity against human SGC-7901 cells assessed as inhibition of cell proliferation after 48 hrs by MTT assay; type: functional, cell-based
Method in brief: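 MTT assay with 48 h compound exposure. MTT solution was then added and incubated 4 h at 37 °C, the supernatant discarded and formazan dissolved in DMSO, with absorbance read at 490 nm. IC50 values were calculated from three independent experiments, reported as mean SD.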

[2] = Selectivity index, ratio of IC50 for human GES1 cells to IC50 for human HGC-27 cells assessed as inhibition of cell proliferation after 48 hrs by MTT assay
Method in brief: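 Fold selectivity is the IC50 in GES-1 normal gastric epithelial cells divided by the IC50 in the gastric cancer line (HGC-27, MGC-803 or SGC-7901). Both IC50s come from 48 h exposure, MTT (4 h, 37 °C), DMSO solubilisation and 490 nm absorbance, with three independent experiments.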

MGC-803 [3] = assay: Cell cycle arrest at G2 phase in human MGC-803 cells assessed as downregulation of Cyclin B level at 0.5 to 1.5 umol/L after 48 hrs by Western blot analysis; type: functional, cell-based; details: dose micromol/L 0.5-1.5, time 48.0 hrs
Method in brief: (§1)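 Western blot. Cells were treated with compound concentrations or DMSO for 48 h, then lysed, and lysates were denatured, run on SDS-PAGE and transferred to nitrocellulose. After blocking in 5% skimmed milk, membranes were incubated with primary antibodies at 4 °C for 8 h, then secondary antibodies, with ECL detection.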

MGC-803 [4] = assay: Inhibition of Ras/Raf/MEK/ERK signalling pathway in human MGC-803 cells assessed as decrease in MEK1 phosphorylation after 48 hrs by Western blot analysis; type: cell-based; details: dose micromol/L 0.5-1.5, time 48.0 hrs
Method in brief: (§2)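 Cells treated with graded concentrations or DMSO for 48 h, then harvested and lysed. Lysates denatured, resolved by SDS-PAGE and transferred to nitrocellulose. Membranes blocked with 5% skimmed milk and probed with primary antibodies at 4 °C for 8 h, then with secondary antibodies. Bands detected by ECL.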

SGC-7901 [5] = assay: Inhibition of Ras/Raf/MEK/ERK signalling pathway in human SGC-7901 cells assessed as decrease in MEK1 phosphorylation after 48 hrs by Western blot analysis; type: cell-based; details: dose micromol/L 0.5-1.5, time 48.0 hrs; method in brief: as §2
SGC-7901 [6] = assay: Inhibition of Ras/Raf/MEK/ERK signalling pathway in human SGC-7901 cells assessed as decrease in ERK1/2 phosphorylation after 48 hrs by Western blot analysis; type: cell-based; details: dose micromol/L 0.5-1.5, time 48.0 hrs; method in brief: as §2
SGC-7901 [7] = assay: Inhibition of Ras/Raf/MEK/ERK signalling pathway in human SGC-7901 cells assessed as downregulation of FoxO3a expression at 0.5 to 1.5 umol/L after 48 hrs by Western blot analysis; type: cell-based; details: dose micromol/L 0.5-1.5, time 48.0 hrs; method in brief: as §2
MGC-803 [8] = assay: Inhibition of Ras/Raf/MEK/ERK signalling pathway in human MGC-803 cells assessed as downregulation of c-Myc expression at 0.5 to 1.5 umol/L after 48 hrs by Western blot analysis; type: cell-based; details: dose micromol/L 0.5-1.5, time 48.0 hrs; method in brief: as §2
HGC-27 [9] = assay: Inhibition of Ras/Raf/MEK/ERK signalling pathway in human HGC-27 cells assessed as downregulation of c-Myc expression at 0.5 to 1.5 umol/L after 48 hrs by Western blot analysis; type: cell-based; details: dose micromol/L 0.5-1.5, time 48.0 hrs; method in brief: as §2
MGC-803 [10] = assay: Inhibition of Akt/mTOR signalling pathway in human MGC-803 cells assessed as decrease in mTOR phosphorylation at Ser2448 residue at 0.5 to 1.5 umol/L after 48 hrs by Western blot analysis; type: cell-based; details: dose micromol/L 0.5-1.5, time 48.0 hrs; method in brief: as §2
SGC-7901 [11] = assay: Inhibition of Akt/mTOR signalling pathway in human SGC-7901 cells assessed as decrease in mTOR phosphorylation at Ser2448 residue at 0.5 to 1.5 umol/L after 48 hrs by Western blot analysis; type: cell-based; details: dose micromol/L 0.5-1.5, time 48.0 hrs; method in brief: as §2
HGC-27 [12] = assay: Induction of apoptosis in human HGC-27 cells after 48 hrs by flow cytometry analysis; type: functional, cell-based; details: dose micromol/L 0.5-1.5, time 48.0 hrs
HGC-27 [13] = assay: Induction of apoptosis in human HGC-27 cells assessed as increase in nucleus concentration at 0.5 to 1.5 umol/L after 48 hrs by imaging analysis; type: functional, cell-based; details: dose micromol/L 0.5-1.5, time 48.0 hrs
SGC-7901 [14] = assay: Induction of apoptosis in human SGC-7901 cells assessed as increase in nucleus concentration at 0.5 to 1.5 umol/L after 48 hrs by imaging analysis; type: functional, cell-based; details: dose micromol/L 0.5-1.5, time 48.0 hrs
MGC-803 [15] = assay: Induction of apoptosis in human MGC-803 cells assessed as induction of DNA fragmentation at 0.5 to 1.5 umol/L after 48 hrs by imaging analysis; type: functional, cell-based; details: dose micromol/L 0.5-1.5, time 48.0 hrs
MGC-803 [16] = assay: Induction of apoptosis in human MGC-803 cells assessed as cleavage of caspase-7 at 0.5 to 1.5 umol/L after 48 hrs Western blot analysis; type: functional, cell-based; details: dose micromol/L 0.5-1.5, time 48.0 hrs; method in brief: as §1
MGC-803 [17] = assay: Induction of apoptosis in human MGC-803 cells assessed as downregulation of c-IAP1 level at 0.5 to 1.5 umol/L after 48 hrs Western blot analysis; type: functional, cell-based; details: dose micromol/L 0.5-1.5, time 48.0 hrs; method in brief: as §1
MGC-803 [18] = assay: Induction of apoptosis in human MGC-803 cells assessed as downregulation of XIAP level at 0.5 to 1.5 umol/L after 48 hrs Western blot analysis; type: functional, cell-based; details: dose micromol/L 0.5-1.5, time 48.0 hrs; method in brief: as §1
HGC-27 [19] = assay: Induction of apoptosis in human HGC-27 cells assessed as downregulation of c-IAP1 level at 0.5 to 1.5 umol/L after 48 hrs Western blot analysis; type: functional, cell-based; details: dose micromol/L 0.5-1.5, time 48.0 hrs; method in brief: as §1
SGC-7901 [20] = assay: Induction of apoptosis in human SGC-7901 cells assessed as upregulation of NOXA level at 0.5 to 1.5 umol/L after 48 hrs Western blot analysis; type: functional, cell-based; details: dose micromol/L 0.5-1.5, time 48.0 hrs; method in brief: as §1
SGC-7901 [21] = assay: Induction of apoptosis in human SGC-7901 cells assessed as downregulation of Bcl-2 level at 0.5 to 1.5 umol/L after 48 hrs Western blot analysis; type: functional, cell-based; details: dose micromol/L 0.5-1.5, time 48.0 hrs; method in brief: as §1
SGC-7901 [22] = assay: Induction of apoptosis in human SGC-7901 cells assessed as downregulation of c-IAP1 level at 0.5 to 1.5 umol/L after 48 hrs Western blot analysis; type: functional, cell-based; details: dose micromol/L 0.5-1.5, time 48.0 hrs; method in brief: as §1
SGC-7901 [23] = assay: Inhibition of colony formation in human SGC-7901 cells at 0.5 to 1.5 umol/L after 7 days by crystal violet staining based assay; type: functional, cell-based; details: dose micromol/L 0.5-1.5, time 7.0 day
Method in brief: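 5000 cells per well seeded and held 24 h at 37 °C, 5% CO2, then exposed to graded concentrations (0.5, 1, 1.5 µmol/L). After 7 days the medium was removed and wells were washed twice with PBS. Colonies fixed in 4% paraformaldehyde and stained with 0.1% crystal violet.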

HGC-27 [24] = assay: Cell cycle arrest at G2 phase in human HGC-27 cells assessed as downregulation of CDK1 level at 0.5 to 1.5 umol/L after 48 hrs by Western blot analysis; type: functional, cell-based; details: dose micromol/L 0.5-1.5, time 48.0 hrs; method in brief: as §1
SGC-7901 [25] = assay: Cell cycle arrest at G2 phase in human SGC-7901 cells assessed as downregulation of CDK1 level at 0.5 to 1.5 umol/L after 48 hrs by Western blot analysis; type: functional, cell-based; details: dose micromol/L 0.5-1.5, time 48.0 hrs; method in brief: as §1
HGC-27 [26] = assay: Anticancer activity against human HGC-27 cells assessed as cell growth at 0.5 to 1.5 umol/L after 48 hrs by MTT assay relative to control; type: functional; details: dose micromol/L 0.5-1.5
MGC-803 [27] = assay: Inhibition of Ras/Raf/MEK/ERK signalling pathway in human MGC-803 cells assessed as effect on RAS level at 0.5 to 1.5 umol/L after 48 hrs by Western blot analysis; type: cell-based; details: dose micromol/L 0.5-1.5, time 48.0 hrs; method in brief: as §2
HGC-27 [28] = assay: Inhibition of Ras/Raf/MEK/ERK signalling pathway in human HGC-27 cells assessed as effect on RAS level at 0.5 to 1.5 umol/L after 48 hrs by Western blot analysis; type: cell-based; details: dose micromol/L 0.5-1.5, time 48.0 hrs; method in brief: as §2

COc1cc(N(Cc2nc3ccccc3[nH]2)S(=O)(=O)c2ccc(C)cc2)cc(OC)c1OC
Activity (SGC-7901 [1]): Dose-dependent effect
IC50 (SGC-7901 [1]; SGC-7901, 48 h): 2300 nM
Ratio IC50 [2]: 9.4
Activity (MGC-803 [3]): Active
inhibition (MGC-803 [4]): Dose-dependent effect
inhibition (SGC-7901 [5]): Dose-dependent effect
inhibition (SGC-7901 [6]): Dose-dependent effect
inhibition (SGC-7901 [7]): Active
inhibition (MGC-803 [8]): Active
inhibition (HGC-27 [9]): Active
inhibition (MGC-803 [10]): Active
inhibition (SGC-7901 [11]): Active
Activity (HGC-27 [12]): Dose-dependent effect
Activity (HGC-27 [13]): Active
Activity (SGC-7901 [14]): Active
Activity (MGC-803 [15]): Active
Activity (MGC-803 [16]): Active
Activity (MGC-803 [17]): Active
Activity (MGC-803 [18]): Active
Activity (HGC-27 [19]): Active
Activity (SGC-7901 [20]): Active
Activity (SGC-7901 [21]): Active
Activity (SGC-7901 [22]): Active
inhibition (SGC-7901 [23]): Active
Activity (HGC-27 [24]): Active
Activity (SGC-7901 [25]): Active
fold change (FC) (HGC-27 [26]): <2
inhibition (MGC-803 [27]): inactive
inhibition (HGC-27 [28]): inactive
